# Assay results from different studies.
# Each line is one published result; the experiments were not run side by side.
# CDK11B: Cyclin-dependent kinase 11B (CDK11B, Homo sapiens, UniProt P21127)
# ALOX5: Polyunsaturated fatty acid 5-lipoxygenase (ALOX5, Homo sapiens, UniProt P09917)
SMILES,target,read-out,action,technique,concentration,measurement,result
CCN(CC)CCCC[C@H](NC(=O)[C@H](CC(C)C)NC(=O)[C@H](C)NC(=O)[C@H](Cc1ccccc1)NC(=O)c1ccc(C(C)(C)C)cc1)C(=O)N[C@@H](CO)C(=O)OC,"Bromodomain-containing protein 4, BD2 (BRD4, Homo sapiens, UniProt O60885)",thermal stability,,DSF,25 µM,ΔTm,0.2 °C
COc1ncccc1-c1cnn2ccc(N3CCN(C(=O)OC(C)C)CC3)nc12,CDK11B,binding,,competition with immobilised ligand,1 µM,remaining binding,89%
COc1cc(Nc2ncc(F)c(Nc3ccc4c(n3)NC(=O)C(C)(C)O4)n2)cc(OC)c1OC,"Mitogen-activated protein kinase kinase kinase 4 (MAP3K4, Homo sapiens, UniProt Q9Y6R4)",binding,,competition with immobilised ligand,10 µM,inhibition,71%
Nc1ncc(-c2nc(N3CCOCC3)nc(N3CCOCC3)n2)c(C(F)F)n1,"Serine/threonine-protein kinase ICK (CILK1, Homo sapiens, UniProt Q9UPZ9)",binding,,competition with immobilised ligand,10 µM,remaining binding,72%
N#Cc1ccc(NCCNCC(=O)N2N=CCC2C#N)nc1 (stereo not drawn),"Dipeptidyl peptidase 8 (Homo sapiens, UniProt Q6V1X1)",enzyme activity,inhibitor,,10 µM,inhibition,15%
C[C@H](C(=O)N[C@H]1COc2ccccc2[C@@H]1S(C)(=O)=O)c1ccc(F)cc1,ALOX5,enzyme activity,inhibitor,,10 µM,inhibition,13%
Cc1nn(C)cc1-c1nc2c(N3CCN(Cc4ccc(Cl)cc4)CC3)c(Cl)cnc2[nH]1,CDK11B,binding,,competition with immobilised ligand,1 µM,remaining binding,100%
c1ccc(C(NCCNC(c2ccccc2)c2ccccc2)c2ccccc2)cc1,ALOX5,enzyme activity,inhibitor,,10 µM,inhibition,99%
C#Cc1n[nH]c2c(-c3cn(C(C)c4ccccn4)c(=O)[nH]c3=O)cc(F)cc12 (stereo not drawn),"Protein kinase C alpha type (PRKCA, Homo sapiens, UniProt P17252)",enzyme activity,inhibitor,,1 µM,inhibition,9.8%
